Publication PMC9468552 (Clinical and Translational Science, 2022)
Where two headings read alike, the source gives them in different places.

How the values were obtained:
CYP3A4 [1] = target: T1, CYP3A4 (Homo sapiens, UniProt P08684); test: Study 004: DDI of EDP‐305; assay type: in vivo; conditions: for Cmax: human, plasma, oral, Geo LSMean
CYP3A4 [2] = target: T1, CYP3A4; test: Study 008: effect of EDP‐305 on combined oral contraceptive; assay type: in vivo; conditions: for AUC0,t, Geo LSMean ratio (90% CI) / Cmax, Geo LSMean ratio (90% CI): OC + EDP‐305 vs OC alone; for AUC(0-t) / Cmax: human, plasma, oral, Geo LSMean, day 21; for AUC(0-t): AUC0,t; for Peak and systemic exposures (Cmax and AUC0‐τ), OC + EDP‐305 vs OC alone: in words
OATP1B1/B3 and BCRP = test: Study 004: DDI of EDP‐305; assay type: in vivo, human
P‐gp [3] = target: P‐gp (Homo sapiens, UniProt P08183); assay type: in vivo
Chain of P‐gp (Homo sapiens, UniProt P08183) (P08183 whole entry): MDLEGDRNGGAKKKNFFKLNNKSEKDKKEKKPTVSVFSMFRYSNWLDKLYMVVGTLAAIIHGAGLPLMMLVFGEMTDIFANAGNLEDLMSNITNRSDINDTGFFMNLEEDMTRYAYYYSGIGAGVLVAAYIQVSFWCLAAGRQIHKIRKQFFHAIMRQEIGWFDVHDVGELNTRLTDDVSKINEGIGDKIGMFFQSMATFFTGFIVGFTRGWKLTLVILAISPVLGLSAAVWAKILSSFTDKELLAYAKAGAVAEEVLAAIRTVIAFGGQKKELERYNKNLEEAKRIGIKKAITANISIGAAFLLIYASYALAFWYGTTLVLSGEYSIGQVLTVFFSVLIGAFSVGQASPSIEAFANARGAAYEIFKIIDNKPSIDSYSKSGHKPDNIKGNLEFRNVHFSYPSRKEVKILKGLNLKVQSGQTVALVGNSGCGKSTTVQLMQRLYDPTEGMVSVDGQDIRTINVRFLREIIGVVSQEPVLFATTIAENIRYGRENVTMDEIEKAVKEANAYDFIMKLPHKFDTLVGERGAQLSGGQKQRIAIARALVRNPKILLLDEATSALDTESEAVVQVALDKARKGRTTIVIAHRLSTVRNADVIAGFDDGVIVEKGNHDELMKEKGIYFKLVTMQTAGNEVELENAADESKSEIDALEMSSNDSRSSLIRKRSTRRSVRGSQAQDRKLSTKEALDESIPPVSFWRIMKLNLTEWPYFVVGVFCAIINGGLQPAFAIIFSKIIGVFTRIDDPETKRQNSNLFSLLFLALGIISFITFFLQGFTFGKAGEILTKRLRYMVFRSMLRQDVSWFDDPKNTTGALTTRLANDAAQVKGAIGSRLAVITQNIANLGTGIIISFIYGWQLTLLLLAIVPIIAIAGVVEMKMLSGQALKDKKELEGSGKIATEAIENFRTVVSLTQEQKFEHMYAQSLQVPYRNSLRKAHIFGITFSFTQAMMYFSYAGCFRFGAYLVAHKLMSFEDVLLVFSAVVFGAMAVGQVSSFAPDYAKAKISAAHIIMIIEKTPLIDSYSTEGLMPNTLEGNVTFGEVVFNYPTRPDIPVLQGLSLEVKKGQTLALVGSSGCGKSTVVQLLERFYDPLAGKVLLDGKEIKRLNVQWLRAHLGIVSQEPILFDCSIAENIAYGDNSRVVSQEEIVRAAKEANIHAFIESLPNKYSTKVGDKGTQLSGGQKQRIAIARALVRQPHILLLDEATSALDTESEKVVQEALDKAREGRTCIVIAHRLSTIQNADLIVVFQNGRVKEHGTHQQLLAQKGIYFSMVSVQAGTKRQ

[4] = system: cytochrome (CYP) 1A2, 2B6, 2C8, 2C9, 2C19, 2D6, and 3A4 isoenzymes; conditions: standard hepatic microsome studies; preclinical studies; cited from earlier work
CYP3A4 [5] = target: T1, CYP3A4; assay type: in vivo
[6] = Safety/tolerability in the four DDI studies; assay type: in vivo, human; conditions: all four studies
CYP1A2, 2B6, and 3A4 = conditions: preclinical studies; cited from earlier work
[7] = radiolabeled mass balance study; ref data on file; Enanta Pharmaceuticals; cited from earlier work
[8] = 12‐week phase II study, 132 non‐cirrhotic patients; cited from earlier work
P‐gp [9] = conditions: in vitro; ref data on file; cited from earlier work
[10] = cited from earlier work
OATP1B1 and OATP1B3 = conditions: in vitro; ref data on file; cited from earlier work
[11] = same dose/formulation; ref data on file; cited from earlier work
BCRP = conditions: in vitro; ref data on file; cited from earlier work
[12] = Study 004: trough levels of EDP‐305 and metabolites with and without probes; assay type: in vivo, human
Summary of the method: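 Healthy volunteers received single oral midazolam 2 mg and caffeine 200 mg on days 1 and 12, and rosuvastatin 20 mg on days 2 and 13. EDP‐305 was given as a 10 mg/30 ml oral suspension each morning on days 5–15 after an overnight fast. Predose troughs were drawn on days 5, 8 and 10–17. Parent and metabolites were measured by LC–MS/MS (range 0.0300–30.0 ng/ml).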

CYP3A4 [13] = target: T1, CYP3A4; assay type: in vivo; remark: listed apart in the source
[14] = system: BSEP, MRP2, P‐gp, and BCRP transporters; conditions: in vitro; ref data on file; cited from earlier work
CYP3A4 [15] = target: T1, CYP3A4; assay type: in vivo; remark: listed apart in the source
Summary of the method: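 Healthy subjects in a separate part took oral rifampin 600 mg once daily on days 5–16. EDP‐305 10 mg suspension was given on days 1 and 14 after a 10 h fast that continued ≥4 h postdose. Plasma was drawn predose and 0.5–12 h postdose, plus 24, 48 and 72 h before the morning rifampin dose. Analysis used LC–MS/MS and noncompartmental PK. A mixed model on ln values (subject random) gave the geometric LS mean ratio with 90% CI, with EDP‐305 alone as reference.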

[16] = relative bioavailability assessment; ref data on file; cited from earlier work
CYP1A2 = target: T2, CYP1A2 (Homo sapiens, UniProt P05177); test: Study 004: DDI of EDP‐305; assay type: in vivo; conditions: for Cmax: human, plasma, oral, Geo LSMean
T2 sequence (P05177 1-516): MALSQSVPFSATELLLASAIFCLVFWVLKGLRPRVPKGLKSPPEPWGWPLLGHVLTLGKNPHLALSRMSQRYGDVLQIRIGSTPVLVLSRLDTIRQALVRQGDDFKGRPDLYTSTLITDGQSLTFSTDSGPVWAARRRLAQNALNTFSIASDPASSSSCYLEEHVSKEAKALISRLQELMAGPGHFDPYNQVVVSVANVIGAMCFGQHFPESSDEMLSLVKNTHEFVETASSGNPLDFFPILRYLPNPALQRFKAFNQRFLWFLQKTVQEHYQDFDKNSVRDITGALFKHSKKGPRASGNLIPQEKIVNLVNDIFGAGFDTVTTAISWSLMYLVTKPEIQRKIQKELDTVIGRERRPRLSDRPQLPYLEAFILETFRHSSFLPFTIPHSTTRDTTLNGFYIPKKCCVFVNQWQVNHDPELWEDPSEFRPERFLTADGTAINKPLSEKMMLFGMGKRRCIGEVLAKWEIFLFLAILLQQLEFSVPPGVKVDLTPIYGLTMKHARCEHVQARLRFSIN

[17] = system: messenger RNA (mRNA) for CYP1A2 and CYP3A4; conditions: incubation in liver microsomes (hepatocytes) in the presence of EDP‐305; preclinical studies; cited from earlier work
[18] = OC + EDP‐305 2.5 mg tablet (test)
[19] = rosuvastatin + EDP‐305 vs rosuvastatin alone
[20] = EDP‐305 5 mg tablet + quinidine 300 mg BID (test)
[21] = EDP‐305 5 mg tablet alone (reference)
[22] = EDP‐305 + quinidine vs EDP‐305 alone
[23] = EDP‐305 2.5 mg tablet co‐administered with OC
[24] = EDP‐305 10 mg + itraconazole 200 mg q.d. (test)
[25] = EDP‐305 10 mg alone (reference)
[26] = EDP‐305 + itraconazole vs EDP‐305 alone
[27] = EDP‐305 5 mg tablet + fluconazole 400 mg QD (test)
[28] = EDP‐305 10 mg + rifampin 600 mg q.d. (test)
[29] = EDP‐305 + rifampin vs EDP‐305 alone
[30] = caffeine + EDP‐305 vs caffeine alone
[31] = midazolam 2 mg + EDP‐305 10 mg (test)
[32] = midazolam + EDP‐305 vs midazolam alone

T1 sequence (P08684 whole entry): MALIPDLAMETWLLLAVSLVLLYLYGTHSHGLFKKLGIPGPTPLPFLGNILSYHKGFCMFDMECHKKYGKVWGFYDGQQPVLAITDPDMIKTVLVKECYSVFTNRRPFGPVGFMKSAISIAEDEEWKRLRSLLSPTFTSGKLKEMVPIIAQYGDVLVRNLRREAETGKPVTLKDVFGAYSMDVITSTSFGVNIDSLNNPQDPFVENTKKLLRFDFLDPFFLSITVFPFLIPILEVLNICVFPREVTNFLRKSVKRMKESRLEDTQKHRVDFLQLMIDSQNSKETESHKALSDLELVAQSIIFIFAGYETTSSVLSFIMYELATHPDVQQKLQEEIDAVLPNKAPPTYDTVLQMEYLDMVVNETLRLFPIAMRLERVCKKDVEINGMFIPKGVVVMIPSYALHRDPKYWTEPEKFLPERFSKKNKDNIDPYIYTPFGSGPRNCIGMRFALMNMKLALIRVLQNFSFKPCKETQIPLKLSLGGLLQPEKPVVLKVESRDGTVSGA

## OCc1ncc2n1-c1ccc(Cl)cc1C(c1ccccc1F)=NC2 [1′‐hydroxymidazolam]
CYP3A4 [1]; midazolam administered alone
  GM AUCR0‐inf, metabolite‐to‐parent ratio: 39.1%
CYP3A4 [1]; midazolam administered with EDP‐305
  GM AUCR0‐inf, metabolite‐to‐parent ratio: 20.6%

## C#C[C@]1(O)CC[C@H]2[C@@H]3CCc4cc(O)ccc4[C@H]3CC[C@@]21C [ethinyl estradiol]
CYP3A4 [2]
  AUC0,t, Geo LSMean ratio (90% CI): 1.08 (1.00, 1.16)
  Cmax, Geo LSMean ratio (90% CI): 1.08 (0.99, 1.19)
  Peak and systemic exposures (Cmax and AUC0‐τ), OC + EDP‐305 vs OC alone: similar
CYP3A4 [2]; OC alone (reference)
  AUC(0-t): 1.25 ng·h/mL
  Cmax: 0.137 ng/mL
CYP3A4 [2]; [18]
  Cmax: 0.148 ng/mL

## CC(C)c1nc(N(C)S(C)(=O)=O)nc(-c2ccc(F)cc2)c1/C=C/[C@@H](O)C[C@@H](O)CC(=O)O [rosuvastatin]
OATP1B1/B3 and BCRP; human, plasma, oral, Cmax, Geo LSMean, rosuvastatin 20 mg + EDP‐305 10 mg (test)
  Cmax: 5.59 ng/mL
OATP1B1/B3 and BCRP; [19]
  effect on Tmax: no apparent effect
  increase in AUC0‐t: 1.24 fold
  longer t1/2 (increase): 17%
  lower CL/F (decrease): 20%

## CC(C)c1nc(NS(C)(=O)=O)nc(-c2ccc(F)cc2)c1/C=C/[C@@H](O)C[C@@H](O)CC(=O)O [N‐desmethyl‐rosuvastatin]
OATP1B1/B3 and BCRP; rosuvastatin administered alone
  GM AUCR0‐inf, metabolite‐to‐parent ratio: 16.6%
OATP1B1/B3 and BCRP; rosuvastatin administered with EDP‐305
  GM AUCR0‐inf, metabolite‐to‐parent ratio: 11.2%

## C#C[C@]1(O)CC[C@H]2[C@@H]3CCC4=CC(=NO)CC[C@@H]4[C@H]3CC[C@@]21CC (mixture of isomers) [norelgestromin]
CYP3A4 [2]
  AUC0,t, Geo LSMean ratio (90% CI): 0.99 (0.92, 1.05)
  Cmax, Geo LSMean ratio (90% CI): 0.94 (0.86, 1.02)
  Peak and systemic exposures (Cmax and AUC0‐τ), OC + EDP‐305 vs OC alone: similar
CYP3A4 [2]; OC alone (reference)
  AUC(0-t): 25.9 ng·h/mL
  Cmax: 2.64 ng/mL
CYP3A4 [2]; [18]
  Cmax: 2.47 ng/mL

## CC[C@H]1[C@@H](O)[C@@H]2[C@H](CC[C@]3(C)[C@@H]([C@H](C)CCNC(=O)NS(=O)(=O)c4ccc(C(C)(C)C)cc4)CC[C@@H]23)[C@@]2(C)CC[C@@H](O)C[C@@H]12 [EDP‐305]
P‐gp [3]; [20]
  AUC0,inf, Geo LSMean: 367.17 ng·h/mL
  Cmax, Geo LSMean: 31.78 ng/mL
P‐gp [3]; [21]
  AUC0,inf, Geo LSMean: 353.24 ng·h/mL
  Cmax, Geo LSMean: 31.64 ng/mL
P‐gp [3]; [22]
  AUC0,inf, Geo LSMean ratio (90% CI): 1.04 (0.95, 1.14)
  Cmax, Geo LSMean ratio (90% CI): 1.00 (0.92, 1.10)
  effect on EDP‐305 peak or systemic exposure: no apparent effect
  effect on Tmax, Vd/F, CL/F, and t1/2: minimal effect
CYP3A4 [2]; [23]
  geometric mean t1/2: 9.6 h
  median Tmax: 4.0 h
CYP3A4 [2]; co‐administration of combined OC and EDP‑305
  effect on serum progesterone levels: no effect
[4]
  potential to inhibit CYP 1A2, 2B6, 2C8, 2C9, 2C19, 2D6, and 3A4: low potential to inhibit
CYP3A4 [5]; [24]
  AUC0,inf, Geo LSMean: 1891.47 ng·h/mL
  Cmax, Geo LSMean: 50.48 ng/mL
CYP3A4 [5]; [25]
  AUC0,inf, Geo LSMean: 360.31 ng·h/mL
  Cmax, Geo LSMean: 31.25 ng/mL
CYP3A4 [5]; [26]
  delayed Tmax: 2 fold
  longer t1/2 (increase): 2.79 fold
CYP3A4 [1]; increase in midazolam AUC less than twofold
  classification as CYP3A4 inhibitor from increase in midazolam AUC: weak inhibitor of CYP3A4
[6]
  tolerability: well‐tolerated
CYP1A2, 2B6, and 3A4
  potential to induce CYP1A2, 2B6, and 3A4: low potential
[7]
  EDP‐305 in urine: not detected
  mean recovery of total radioactivity in feces: 78.7%
  mean recovery of total radioactivity in urine: 1.42%
[8]
  efficacy in patients with fibrotic NASH: reduced hepatic enzyme levels and liver fat
P‐gp [9]
  P‐gp substrate: has potential to be a P‐gp substrate
[10]; single doses up to 80 mg, multiple daily doses up to 20 mg for 14 days
  tolerability: well‐tolerated
[10]; visual inspection of trough concentrations, across all doses
  steady‐state pharmacokinetics reached: ≤ 9 days
OATP1B1 and OATP1B3
  inhibition of OATP1B1 and OATP1B3: the potential for EDP‐305 to inhibit
[11]
  exposures in patients with NASH versus healthy subjects: approximately twofold higher
BCRP
  BCRP substrate: unlikely to be a BCRP substrate
[12]; EDP‐305 10 mg daily from day 5, majority of subjects
  steady‐state concentrations achieved: ≤ 12 days
[12]; single doses of midazolam, caffeine, rosuvastatin
  effect of co‐administered enzyme or transporter probes on PK: no apparent effect
CYP3A4 [13]; [27]
  AUC0,inf, Geo LSMean: 1537.60 ng·h/mL
  Cmax, Geo LSMean: 57.71 ng/mL
CYP3A4 [13]; [21]
  AUC0,inf, Geo LSMean: 408.40 ng·h/mL
  Cmax, Geo LSMean: 32.73 ng/mL
CYP3A4 [13]; EDP‐305 + fluconazole compared to EDP‐305 alone
  CL/F and Vd/F, change: decreased
CYP3A4 [13]; EDP‐305 + fluconazole relative to EDP‐305 alone
  t1/2 increased: increased
[14]
  inhibition of BSEP, MRP2, P‐gp, and BCRP: low potential to inhibit
CYP3A4 [15]; [28]
  AUC0,inf, Geo LSMean: 137.92 ng·h/mL
  Cmax, Geo LSMean: 27.02 ng/mL
CYP3A4 [15]; [25]
  AUC0,inf, Geo LSMean: 393.59 ng·h/mL
  Cmax, Geo LSMean: 29.62 ng/mL
CYP3A4 [15]; [29]
  AUC0,inf, Geo LSMean ratio (90% CI): 0.35 (0.30, 0.41)
  effect on EDP‐305 peak exposure: no apparent effect
  effect on Tmax: no apparent effect
  higher CL/F: 2.77 fold
  higher Vd/F: 1.79 fold
  shorter t1/2: 0.35 fold
  total systemic exposure decreased: ~ 65%
[16]
  exposures of tablet compared to suspension: approximately twofold higher
CYP1A2; increase in caffeine AUC less than twofold
  classification as CYP1A2 inhibitor from increase in caffeine AUC: weak inhibitor of CYP1A2
[17]
  effect on mRNA for CYP1A2 and CYP3A4: concentration‐dependent downregulation

## Cn1c(=O)c2c(ncn2C)n(C)c1=O [caffeine]
CYP1A2; [30]
  delayed Tmax (increase): 50%
  effect on Vd/F: little effect
  increase in AUC0‐t: 1.90 fold
  longer t1/2 (increase): 64%
  lower CL/F (decrease): 45%
CYP1A2; 200 mg, caffeine 200 mg alone (reference)
  Cmax: 4190 ng/mL
CYP1A2; caffeine 200 mg + EDP‐305 10 mg (test)
  Cmax: 4720 ng/mL

## C#C[C@]1(O)CC[C@H]2[C@@H]3CCC4=CC(=O)CC[C@@H]4[C@H]3CC[C@@]21CC [levonorgestrel]
CYP3A4 [2]
  AUC0,t, Geo LSMean ratio (90% CI): 1.31 (1.23, 1.39)
  Cmax, Geo LSMean ratio (90% CI): 1.29 (1.21, 1.38)
CYP3A4 [2]; OC alone (reference)
  AUC(0-t): 57.2 ng·h/mL
  Cmax: 2.99 ng/mL
CYP3A4 [2]; [18]
  Cmax: 3.85 ng/mL

## Cc1ncc2n1-c1ccc(Cl)cc1C(c1ccccc1F)=NC2 [midazolam]
CYP3A4 [1]; 2 mg, midazolam 2 mg alone (reference)
  Cmax: 7.51 ng/mL
CYP3A4 [1]; [31]
  Cmax: 9.41 ng/mL
  AUC0,inf, Geo LSMean: 32.22 ng·h/mL
CYP3A4 [1]; [32]
  delayed Tmax (increase): 98%
  increase in AUC0‐t: 1.53 fold
  longer t1/2 (increase): 34%
  lower CL/F (decrease): 36%
  lower Vd/F (decrease): 14%
